Results on 2 molecules are retold here after ChEMBL document CHEMBL4673285, “Design, Synthesis, and Biological Evaluation of Linear Aliphatic Amine-Linked Triaryl Derivatives as Potent Small-Molecule Inhibitors of the Programmed Cell Death-1/Programmed Cell Death-Ligand 1 Interaction with Promising Antitumor Effects In Vivo” (J Med Chem, 2020).

For data set [1], the target named is T1, Programmed cell death 1 ligand 1 (Homo sapiens, UniProt Q9NZQ7). Kind of data set: Binding affinity to biotinylated human AVI-PD-L1 assessed as association constant by biolayer interferometry. Summed up: (§1)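 Biotinylated human PD-L1/AVI at 10 μg/mL loaded on streptavidin biosensors for 300 s, then baselined. Association with compound at 20 to 0.3125 nM plus 0 nM for 180 s, then dissociation in buffer for 300 s. Data globally fitted to a 1:1 model to give ka and kdis; apparent affinity taken as their ratio.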
T1 sequence (Q9NZQ7 whole entry): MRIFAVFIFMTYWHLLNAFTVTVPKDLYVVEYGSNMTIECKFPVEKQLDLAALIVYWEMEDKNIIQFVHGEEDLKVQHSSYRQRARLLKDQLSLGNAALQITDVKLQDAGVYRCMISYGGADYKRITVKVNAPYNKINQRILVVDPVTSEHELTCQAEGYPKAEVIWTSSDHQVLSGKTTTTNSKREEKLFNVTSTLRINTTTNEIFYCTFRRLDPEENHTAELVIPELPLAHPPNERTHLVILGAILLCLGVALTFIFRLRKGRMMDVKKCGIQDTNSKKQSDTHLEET
On the technique in general: BLI is a label-free optical method that tracks binding on a fibre tip over time.

Data set [2] is described as follows: Acute toxicity in C57BL/6J mouse xenografted with MC38 cells assessed as behavior changes at 15 mg/kg, ip QD for 3 week. Format: organism-based. The following applies: in vivo, 504 h, time 3 weeks.
Data set [3] is described as follows: Half-life in male Sprague-Dawley rat at 4 mg/kg, iv measured up to 24 hrs by LC-MS/MS analysis. Format: ADME, organism-based. The conditions noted are these: in vivo. In short, it runs like this:
(§2)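 Male Sprague Dawley rats (n = 6, 6−8 weeks, 200−300 g), single 4 mg/kg iv dose in 25% MPD/10% RH40/65% water, freshly prepared. About 0.2 mL blood drawn at 0.08, 0.25, 0.5, 1, 2, 4, 8, 24 h into EDTA-K2, centrifuged 4000g 5 min at 4 °C; plasma assayed by LC−MS/MS; noncompartmental parameters reported as mean ± SD.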

For data set [4], the target named is T1, Programmed cell death 1 ligand 1. The data set is described as follows: Inhibition of human PD-L1 cocultured in PBMC cells assessed as inhibition of PD1/PDL1 interaction mediated increase in IFN-gamma secretion at 0.1 uM incubated for 72 hrs by ELISA relative to control. Format: cell-based. In short, it runs like this:
(§3)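 Healthy-donor PBMCs, 1 × 10⁵ per well in RPMI 1640 with 10% FBS, stimulated with anti-CD3/anti-CD28 (1:1, 0.8 μg/mL final) plus PD-L1/Fc at 10 μg/mL final. Compound added at 0.1 or 1 μM final and cocultured 72 h at 37 °C, 5% CO₂. Supernatant IFN-γ measured by ELISA; quadruplicate, mean ± SEM.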
A general note: An ELISA detects its analyte on a solid surface through an enzyme-linked reagent.

For data set [5] the target is unchanged. Kind of data set: Inhibition of human PD-L1 cocultured in PBMC cells assessed as inhibition of PD1/PDL1 interaction mediated increase in IFN-gamma secretion at 1 uM incubated for 72 hrs by ELISA relative to control. Format: cell-based. In short, it runs like this:
as §3

The nature of data set [6]: Cytotoxicity against human PBMC cells assessed as reduction in cell viability up to 100 uM incubated for 24 hrs by Cell-titer glo Luminescent assay. Format: cell-based. In short, it runs like this:
(§4)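 Cells (Raji, RAW 264.7 or donor PBMCs) plated at 1 × 10⁴ per well in medium with 10% FBS. Treated for 24 h at 37 °C, 5% CO₂ with 100, 50, 25, 12.5, 6.25 or 3.125 μM compound, or buffer containing 0.2% DMSO. Viability read by CellTiter-Glo luminescence; killing rate = (1 − RLU compound/RLU control) × 100%; triplicate, mean ± SEM.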

A short description of data set [7]: Acute toxicity in C57BL/6J mouse xenografted with MC38 cells assessed as change in body weight at 15 mg/kg, ip QD for 3 week. Format: organism-based. The conditions noted are these: in vivo, 504 h, time 3 weeks. Summed up: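 Female PD-1-humanized C57BL/6J-Pdcd1^{em1(hPDCD1)/Smoc} mice, six weeks old, were acclimated 1 week. They were given 1 × 10⁶ MC38 cells (mouse PD-L1 knockout, human PD-L1 knock-in) s.c. near the hind-leg groin. Mice were randomised at 50−150 mm³ tumour volume (6 per group) and dosed 15 mg/kg ip once daily for 3 weeks. Vehicle was 0.8% DMSO/7.5% RH40 in saline. Body weight was measured twice weekly.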

Data set [8] is described as follows: Dose normalized AUClast in male Sprague-Dawley rat at 4 mg/kg, iv measured up to 24 hrs by LC-MS/MS analysis. Format: ADME, organism-based. The conditions noted are these: in vivo. In short, it runs like this:
as §2

Data set [9] can be described thus: AUC (0 to infinity) in male Sprague-Dawley rat plasma at 4 mg/kg, iv measured up to 24 hrs by LC-MS/MS analysis. Format: ADME, organism-based. Details: route intravenous, dose 4 mg/kg, time <=24. Summed up: as §2
Data set [10] has as its system RAW264.7. Kind of data set: Cytotoxicity against mouse RAW264.7 cells assessed as reduction in cell viability at 3.125 to 100 uM incubated for 24 hrs by Cell-titer glo Luminescent assay. Format: cell-based. The conditions noted are these: raw264.7, 24 h, dose 3.125-100 µM. In short, it runs like this:
as §4

Data set [11] deals with T1, Programmed cell death 1 ligand 1. Kind of data set: Binding affinity to human PD-L1 expressed in CHOK1 cells assessed as inhibition of PD1/PDL1 protein-protein interaction at 500 nM incubated for 30 mins by flow cytometry analysis relative to control. Format: cell-based. The following applies: CHO-K1. Summed up: (§5)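 CHO-K1-hPD-L1 cells, 5 × 10⁵ per tube in PBS with 2% FBS, incubated with hPD-1/Fc (10 μg/mL final) at 4 °C for 30 min. Compound added at 500 nM final and incubated a further 30 min at 4 °C, then stained with APC anti-human IgG Fc. Percentage of hPD-1-bound cells read by flow cytometry. Blocking efficacy calculated against a no-inhibitor positive control and parental CHO-K1 negative control.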
In general terms: A flow cytometer gives signals particle by particle.

For data set [12] the target is unchanged. Kind of data set: Binding affinity to biotinylated human AVI-PD-L1 assessed as dissociation rate constant by biolayer interferometry.
Data set [13] relates to Raji. The data set is described as follows: Cytotoxicity against human Raji cells assessed as reduction in cell viability at 3.125 uM incubated for 24 hrs by Cell-titer glo Luminescent assay. Format: cell-based. Summed up:
as §4

The next data set relates to MC-38. The data set is described as follows: Antitumor activity against mouse MC38 cells xenografted in PD-L1 knockout/PD1 knock-in C57BL/6J mouse assessed as tumor growth inhibition at 15 mg/kg, ip QD for 3 weeks measured after day 21. Format: functional. On the set-up: scale not given: the % may be the effect or the level left.
Data set [14] is described as follows: MRT (0 to infinity) in male Sprague-Dawley rat at 4 mg/kg, iv measured up to 24 hrs by LC-MS/MS analysis. Format: ADME, organism-based. The conditions noted are these: in vivo. Summed up: as §2
Data set [15] addresses T1, Programmed cell death 1 ligand 1. The data set is described as follows: Binding affinity to human PD-L1 expressed in CHOK1 cells assessed as inhibition of PD1/PDL1 protein-protein interaction at 500 nM incubated for 30 mins by flow cytometry analysis. Format: cell-based. The conditions noted are these: CHO-K1. In short, it runs like this:
as §5

Data set [16] is described as follows: Cytotoxicity against human PBMC cells assessed as reduction in cell viability at 6.3 uM incubated for 24 hrs by Cell-titer glo Luminescent assay. Format: cell-based. In short, it runs like this: as §4
The target in data set [17] is T1, Programmed cell death 1 ligand 1. The data set is described as follows: Binding affinity to biotinylated human AVI-PD-L1 by biolayer interferometry. In short, it runs like this:
as §1

Data set [18] is described as follows: Plasma concentration in male Sprague-Dawley rat at 15 mg/kg, po measured up to 24 hrs by LC-MS/MS analysis. Format: ADME, organism-based. Summed up:
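Male Sprague Dawley rats (n = 6, 6−8 weeks, 200−300 g) given a single 15 mg/kg oral dose in 25% MPD/10% RH40/65% water. Blood sampled at 0.25, 0.5, 1, 2, 4, 8, 24 h into EDTA-K2 and spun to plasma; LC−MS/MS analysis, quantifiable limit 0.5 ng/mL.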

Data set [19] in a line: AUClast in male Sprague-Dawley rat at 4 mg/kg, iv measured up to 24 hrs by LC-MS/MS analysis. Format: ADME, organism-based. Details: route intravenous, dose 4 mg/kg, time <=24. The following applies: in vivo. In short, it runs like this: as §2
The nature of data set [20]: Volume of distribution at steady state in male Sprague-Dawley rat at 4 mg/kg, iv measured up to 24 hrs by LC-MS/MS analysis. Format: ADME, organism-based. The following applies: in vivo, read-out: Vdss. Summed up:
as §2

Data set [21] can be described thus: Clearance in male Sprague-Dawley rat at 4 mg/kg, iv measured up to 24 hrs by LC-MS/MS analysis. Format: ADME, organism-based. The conditions noted are these: in vivo. In short, it runs like this:
as §2

The nature of data set [22]: Acute toxicity in C57BL/6J mouse xenografted with MC38 cells assessed as mortality at 15 mg/kg, ip QD for 3 week. The following applies: in vivo, 504 h, time 3 weeks. Format: organism-based.
Data set [23] in a line: AUC (extrapolated) in male Sprague-Dawley rat at 4 mg/kg, iv measured up to 24 hrs by LC-MS/MS analysis. Format: ADME, organism-based. The conditions noted are these: in vivo. In short, it runs like this: as §2
A short description of data set [24]: Initial plasma concentration in male Sprague-Dawley rat plasma at 4 mg/kg, iv measured up to 24 hrs by LC-MS/MS analysis. Format: ADME, organism-based. Summed up:
as §2

The subject of data set [25] is RAW264.7. Kind of data set: Cytotoxicity against mouse RAW264.7 cells assessed as reduction in cell viability incubated for 24 hrs by Cell-titer glo Luminescent assay. Format: cell-based. The conditions noted are these: RAW264.7, 24 h. Summed up: as §4
Data set [26] is described as follows: Cytotoxicity against human PBMC cells assessed as reduction in cell viability incubated for 24 hrs by Cell-titer glo Luminescent assay. Format: cell-based. The following applies: dose 3.125-100 µM. Summed up:
as §4

Data set [27] has as its system Raji. Kind of data set: Cytotoxicity against human Raji cells assessed as reduction in cell viability incubated for 24 hrs by Cell-titer glo Luminescent assay. Format: cell-based. Summed up:
as §4

Data set [28] is described as follows: Cytotoxicity against human PBMC cells assessed as reduction in cell viability at 100 uM incubated for 24 hrs by Cell-titer glo Luminescent assay relative to control. Format: cell-based. Summed up:
as §4

Active and inactive are the calls of the source.

Take `Cc1cc(CN[C@H](CO)C(=O)O)c(OCc2cncc(C#N)c2)cc1NCc1cccc(-c2ccccc2)c1C`: in data set [1], the association rate constant (kon) is 2.17 10^6/M/s. In addition, the Activity entry is reported as “Non-Toxic” in [2]; “Non-Toxic” in [6]; “Non-Toxic” in data set [7]; “Non-Toxic” with RAW264.7 [10]; “Non-Toxic” in the data set with Raji [13]; 61.7% with MC-38. The Activity result in data set [16] and in data set [22] was “Non-Toxic” each time. In data set [3], the half-life (in general, the time needed for the level to fall by half in the phase considered) was 82.8 min. Further, the inhibition (usually the change of the read-out against control, counted positive when it falls) was found to be 72.9% in data set [4] and 56.8% in [5]. This molecule came in with an AUClast/dose in data set [8] of 226 ng·kg·h/mL/mg. Further, the AUC(0-inf) (commonly total exposure, with the tail of the curve extrapolated) in [9] worked out at 0.908 µg·h/mL. Also, the Efficacy in data set [11] was 97.5%. Moreover, the koff in data set [12] is 3.53 10^-5/s. The mean residence time (MRT inf) (commonly a mean duration of stay, worked out from the concentration-time curve) in data set [14] came out at 29.2 min. Moreover, in data set [15], the result was Active. Moreover, in data set [17], the Dissociation constant (KD) was 1.62 10^-11M. The same molecule showed a concentration at 24 h in [18] of 0.0005 µg/mL. The AUC(0-t) (as a rule, the area under the concentration-time curve up to a stated or last time point) at 24 h in [19] was 0.905 µg·h/mL. Moreover, the Vd in [20] came to 2.17 L/kg. Moreover, the clearance (usually the volume of plasma or blood freed of the substance per unit of time) in data set [21] is 4.47 L/h/kg. In data set [23], the “%AUCextra” value is 0.283%. Also, in [24], the C0 at 24 h came out at 4.37 µg/mL.

Consider `COc1nc(NCc2cccc(-c3ccccc3)c2C)ccc1CNCCNC(C)=O`, for which the Activity result is recorded as “Non-Toxic” in data set [16], “Toxic” in data set [26] and 100% in [28]. Further, the EC50 (usually the concentration giving half of the maximal effect) in the data set with RAW264.7 [25] was 6.97 µM; in the data set on Raji [27] it was 13.8 µM.
